Test results: ChEMBL document CHEMBL1121626, “Quantitative structure-activity relationships for N-[N',N'-disubstituted-amino)acetyl]arylamines for local anesthetic activity and acute toxicity” (J Med Chem, 1980)
Active and inactive are the calls of the source. The rule behind the calls is not given here.

What was measured:
[1] = Partition coefficient (logP); type: physicochemical; details: octanol/water
Method in brief: (§1)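 Partition coefficients were measured by Brändström's titrimetric method at 25 °C in 1-octanol/water or cyclohexane/water. Amine hydrochloride in aqueous solution pre-saturated with the solvent was one-fifth neutralized with NaOH, then solvent was added. The pH was held at its original value by automatic alkali addition until equilibrium. Each value is the mean of eight determinations, reported with 95% confidence intervals.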

[2] = test system: Oryctolagus cuniculus; assay: Anaesthetic activity measured as anaesthetic dose (AD) required to nullify the rabbit corneal reflex after 5 min; type: functional, Cornea
Method in brief: (§2)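 Aqueous drug solution, 0.25 mL, applied to rabbit cornea for 1 min, then wiped off. 100 regular mechanical stimulations were given. The minimal active dose is the concentration that abolished the corneal reflex at 5 min. Testing was repeated until 10 concordant results were obtained, with experimental error no more than 10%.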

[3] = Dissociation constant was observed; type: physicochemical
Method in brief: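 Values for water-insoluble compounds were obtained by extrapolation. Two values were derived indirectly from P = P'(1 + 10^(pKa − pH)), using P' measured at pH 12 and 7.34, or at pH 7.2 and 6.0.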

[4] = test system: Mus musculus; assay: Compound was evaluated for lethal dose (pLD50 = log1/LD50 in mol/kg.); type: toxicity, organism-based; details: in vivo
Method in brief: (§3)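 Mice, groups of 10 randomized animals; aqueous drug solution given intravenously at 0.2 mL/20 g body weight. Percentage dead scored 5 days after start of experiment; LD50 derived by the usual statistical method, reported with 95% confidence interval.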

[5] = Intravenous lethal dose of the compound; type: ADME, organism-based; details: mouse, in vivo; method in brief: as §3
[6] = Compound was evaluated for the apparent partition coefficient at pH 7.4; type: physicochemical; details: octanol/water
Method in brief: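 Apparent partition coefficient at pH 7.4 was calculated from the octanol/water log P and pKa using P = P'(1 + 10^(pKa − pH)).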

[7] = Partition coefficient (logP) (cyclohexane); type: physicochemical; details: cyclohexane/water; method in brief: as §1
[8] = test system: Oryctolagus cuniculus; assay: Compound was evaluated for anesthetic dose (pAD = log 1/AD; AD = anesthetic dose)
[9] = organism: Mus musculus; assay: Antiarrhythmic activity (arrhythmy induced by HCCl3 in mice) measured as its effect on ventricular fibrillation; No effect; type: functional, organism-based; details: Heart
[10] = test system: Mus musculus; assay: Delay of respiratory arrest was observed at 10 mg/kg ip in mice in antiarrhythmic assay; type: functional, Heart; details: route intraperitoneal
[11] = test system: Mus musculus; assay: Delay of respiratory arrest was observed at 5 mg/kg ip in mice in antiarrhythmic assay; type: functional, Heart; details: route intraperitoneal
[12] = test system: Oryctolagus cuniculus; assay: Anaesthetic activity measured as anaesthetic dose (AD) required to nullify the rabbit corneal reflex after 5 min;d = Irritant; type: functional, organism-based; details: Cornea; method in brief: as §2

| SMILES | logP [1] | AD [2] [mM] | pKa [3] | pLD50 [4] | LD50 [5] [µmol/kg] | logD [6] | logP [7] | pAD [8] | Activity [9] | Increase [10] [%] | Increase [11] [%] | AD [12] |
| --- | --- | --- | --- | --- | --- | --- | --- | --- | --- | --- | --- | --- |
| CCN(CC)CC(=O)NC1CCc2ccccc21.Cl (stereo not given) | 2.74 | 27.9 | 8.19 | 3.62 | 238 | 1.88 | 1.645 | 1.45 | inactive | – | – | – |
| CCCN(CCC)CC(=O)NCc1ccccc1.Cl | 3.11 | 17.5 | – | 3.59 | 254 | – | 2.386 | 1.75 | inactive | – | – | – |
| CCN(CC)CC(=O)NCc1ccccc1.Cl | 2.14 | 117 | 8.07 | 3.42 | 376 | 1.39 | 1.02 | 0.93 | inactive | 25 | – | – |
| CCCCCN(CCCCC)CC(=O)NCc1ccccc1.Cl | 5.19 | 29.3 | – | – | – | – | 5.259 | 1.53 | inactive | – | – | – |
| CCN(CC)CC(=O)NC1CC(c2ccccc2)c2ccccc21.Cl (stereo not given) | 4.41 | 55.8 | – | 3.78 | 164 | – | 4.153 | 1.55 | inactive | – | – | – |
| CCN(CC)CC(=O)NC1c2ccccc2-c2ccccc21.Cl | 3.64 | 15.1 | 7.98 | 3.83 | 146 | 2.96 | 3.067 | 1.82 | inactive | – | – | – |
| Cl.O=C(CN1CCOCC1)NCc1ccccc1 | 0.672 | 185 | 4.98 | 2.77 | 1720 | 0.67 | -1.132 | 0.73 | inactive | – | – | – |
| CCN(CC)CCOC(=O)c1ccc(N)cc1.Cl [PROCAINE HYDROCHLORIDE] | – | 36.7 | – | – | 169 | – | – | – | inactive | – | – | – |
| CCN(CC)CC(=O)NC(c1ccccc1)c1ccccc1.Cl | 3.74 | 15 | – | 3.67 | 212 | – | 3.2 | 1.82 | inactive | 27.8 | – | – |
| CCN(CC)CC(=O)NC1c2ccccc2CCc2ccccc21.Cl | 4.41 | 20.9 | – | 3.86 | 139 | – | 4.153 | 1.25 | inactive | – | – | – |
| CCCCN(CCCC)CC(=O)NCc1ccccc1.Cl | 4.16 | 16 | – | 3.93 | 116 | – | 3.791 | 1.8 | inactive | – | 33.2 | – |
| CN(C)CC(=O)NCc1ccccc1.Cl | 1.11 | – | 7.62 | 3.13 | 735 | 0.681 | -0.453 | – | inactive | – | – | Irritant |
| CCCN(CCC)CC(=O)NC1CCc2ccccc21.Cl (stereo not given) | 3.79 | 12.8 | – | 3.84 | 145 | – | 3.277 | 1.89 | inactive | – | – | – |
| CCN(CC)CC(=O)NCc1ccccc1-c1ccccc1.Cl | 3.74 | 34.5 | – | 3.89 | 128 | – | 3.2 | 1.82 | inactive | – | 20.5 | – |
| Cl.O=C(CN1CCCCC1)NCc1ccccc1 | 2.27 | 186 | 7.71 | 3.61 | 245 | 1.78 | 1.198 | 0.73 | inactive | – | – | – |
| CCCN(CCC)CC(=O)NC1c2ccccc2-c2ccccc21.Cl | 4.61 | 20.9 | 7.28 | – | – | 4.37 | 4.44 | 1.68 | inactive | – | – | – |
| O=C(CN1CCCC1)NCc1ccccc1 | 1.69 | 196 | 8.27 | 3.44 | 361 | 0.769 | 0.156 | 0.71 | inactive | – | – | – |
